Like-named read-outs stand apart in the source and are kept apart here.
What was measured:
Format in all cases: cell-based, human
U-118 MG = assay: MTT cell viability/proliferation assay, U-118 MG; conditions: read-out: U-118 MG IC50
Method in brief: (§1)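 Human lines grown at 37 °C, 5% CO2 with 10% FBS: U-118 MG in DMEM; T98G and HaCaT in EMEM. Seeded 1 × 10⁴ cells/well, left 24 h, then exposed 48 h to test compound at 7.81–1000 μg mL⁻¹ (eight twofold steps). MTT added at 0.5 mg mL⁻¹ final for 2 h. Formazan dissolved in DMSO, read at 492 nm against 690 nm reference. IC50 is the mean of ≥3 independent experiments.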

T98G = assay: MTT cell viability/proliferation assay, T98G; conditions: read-out: T98G IC50
Method in brief: as §1

HaCaT = assay: MTT cell viability/proliferation assay, HaCaT; conditions: read-out: HaCaT IC50
Method in brief: as §1

T98G cells = assay: Colony formation; conditions: for clonogenic survival compared to control cells: 20 μM; for reduction of cancer cell clonogenic potential: 50 μM
Method in brief: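 T98G cells seeded at 500 per well and allowed to adhere 24 h. Exposed to test compound at 2–100 μM in triplicate; after 24 h switched to compound-free medium, 7 days total. Colonies (≥50 cells) methanol-fixed, stained with 1% gentian violet and counted by light microscopy.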

[1] = MTT, 48 hours, glioblastoma multiforme cell line

Compound: CCOP(=O)(OCC)C(Cc1c(F)c(F)c(SCC(NC(C)=O)C(=O)OC)c(F)c1F)Nc1ccccc1 (stereo not shown) [Compound 2j, Methyl 2-acetamido-3-((4-(2-(diethoxyphosphoryl)-2-(phenylamino)ethyl)-2,3,5,6-tetrafluorophenyl)thio)propanoate]
- IC50 (U-118 MG; Homo sapiens, U-118-MG, 48 h): > 100 µM
- IC50 (T98G; Homo sapiens, T98G, 48 h): 82.7 ± 15.7 µM
- IC50 (HaCaT; Homo sapiens, HaCaT, 48 h): > 100 µM

Compound: CCOP(=O)(OCC)C(Cc1c(F)c(F)c(Sc2cccc(OC)c2)c(F)c1F)Nc1ccccc1 (stereo not shown) [Compound 2e, Diethyl (1-(phenylamino)-2-(2,3,5,6-tetrafluoro-4-((3-methoxyphenyl)thio)phenyl)ethyl)phosphonate]
- IC50 (U-118 MG; Homo sapiens, U-118-MG, 48 h): 21.4 ± 2.7 µM
- clonogenic survival compared to control cells (T98G cells): 30%
- reduction of cancer cell clonogenic potential (T98G cells): 85%
- IC50 (T98G; Homo sapiens, T98G, 48 h): 20.4 ± 3.1 µM
- IC50 (HaCaT; Homo sapiens, HaCaT, 48 h): 10.1 ± 2.2 µM

Compound: CCOP(=O)(OCC)C(Cc1c(F)c(F)c(Oc2ccc(Cl)cc2)c(F)c1F)Nc1ccccc1 (stereo not shown) [Compound 2r, Diethyl (2-(4-(4-chlorophenoxy)-2,3,5,6-tetrafluorophenyl)-1-(phenylamino)ethyl)phosphonate]
- IC50 (U-118 MG; Homo sapiens, U-118-MG, 48 h): 79.2 ± 6.4 µM
- IC50 (T98G; Homo sapiens, T98G, 48 h): 70.3 ± 8.3 µM
- IC50 (HaCaT; Homo sapiens, HaCaT, 48 h): 48.4 ± 7.4 µM

Compound: O=c1[nH]c(=O)n([C@H]2C[C@H](O)[C@@H](CO)O2)cc1F [Compound 5-FdU, 5-fluoro-2′-deoxyuridine, reference compound]
- IC50 (U-118 MG; Homo sapiens, U-118-MG, 48 h): 23.4 ± 1.6 µM
- IC50 (T98G; Homo sapiens, T98G, 48 h): 5.57 ± 0.9 µM
- IC50 (HaCaT; Homo sapiens, HaCaT, 48 h): 4.42 ± 1.1 µM

Compound: CCOP(=O)(OCC)C(Cc1c(F)c(F)c(F)c(F)c1F)Nc1ccccc1 (stereo not shown) [Compound 1a, Diethyl (2-(perfluorophenyl)-1-(phenylamino)ethyl)phosphonate]
- IC50 (U-118 MG; Homo sapiens, U-118-MG, 48 h): 60.7 ± 8.9 µM
- IC50 (T98G; Homo sapiens, T98G, 48 h): 40.4 ± 6.2 µM
- IC50 (HaCaT; Homo sapiens, HaCaT, 48 h): 56.8 ± 7.4 µM

Compound: CCOP(=O)(OCC)C(Cc1c(F)c(F)c(Sc2cccc(N)c2)c(F)c1F)Nc1ccccc1 (stereo not shown) [Compound 2f, Diethyl (2-(4-((3-aminophenyl)thio)-2,3,5,6-tetrafluorophenyl)-1-(phenylamino)ethyl)phosphonate]
- IC50 (U-118 MG; Homo sapiens, U-118-MG, 48 h): 28.1 ± 3.6 µM
- clonogenic survival compared to control cells (T98G cells): 10%
- reduction of cancer cell clonogenic potential (T98G cells): 98%
- IC50 (T98G; Homo sapiens, T98G, 48 h): 25.5 ± 1.9 µM
- IC50 (HaCaT; Homo sapiens, HaCaT, 48 h): 18.2 ± 3.4 µM

Compound: Diethyl (1-(phenylamino)-2-(2,3,5,6-tetrafluoro-4-(m-tolylthio)phenyl)ethyl)phosphonate [Compound 2b]
- IC50 (U-118 MG; [1]): 37.9 ± 2.5 µM
- IC50 (T98G; [1]): 14.5 ± 3.3 µM
- IC50 (HaCaT; MTT, 48 hours, referential healthy cells): 26.5 ± 4.7 µM

— PMC9069932 (RSC Advances, 2019)
